Reference: ChEMBL document CHEMBL5150021, “Identification of 5-(Aryl/Heteroaryl)amino-4-quinolones as Potent Membrane-Disrupting Agents to Combat Antibiotic-Resistant Gram-Positive Bacteria” (J Med Chem, 2022)
≈ marks a conversion by molar mass, not a printed value. Calls of active or inactive are those of the source. The rule behind the calls is not given here.

Tests used:
Staphylococcus aureus [1] = assay: Antibacterial activity against methicillin resistant Staphylococcus aureus FPR3757 assessed as inhibition of bacterial growth incubated for 24 hrs by CLSI based method; format: functional; settings: read-out: MIC100
Method in brief: (§1)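 It was mixed 1:1 with twofold serial compound dilutions and incubated stationary at 37 °C for 24 h. MIC was the lowest concentration giving complete inhibition of observable growth, with an oxacillin control.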

Erythrocyte = assay: Hemolytic activity in sheep erythrocytes at 32 ug/ml incubated for 1 hr; format: toxicity, cell-based, Ovis aries; settings: dose 32 µg/ml
Method in brief: (§2)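 4% sheep erythrocytes mixed 1:1 with twofold serial compound dilutions in PBS, incubated stationary 1 h at 37 °C, then centrifuged at 500g for 5 min. Supernatant A540 is measured and percent hemolysis is calculated relative to DMSO vehicle (0%) and Triton X-100 (100%). Triplicate, mean ± SD.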

[2] = Cytotoxicity against sheep erythrocytes assessed as reduction in cell viability; format: toxicity, cell-based, Ovis aries, Erythrocyte; method in brief: as §2
[3] = Therapeutic index, ratio of CC50 for Cytotoxicity against sheep erythrocytes to MIC for antibacterial activity against methicillin resistant Staphylococcus aureus FPR3757; format: toxicity
Method in brief: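 Ratio of erythrocyte CC50 to MRSA FPR3757 MIC. For hemolysis, 4% washed sheep erythrocytes were mixed 1:1 with twofold compound dilutions in PBS and incubated 1 h at 37 °C. Supernatant A540 was read after centrifugation and normalized between DMSO and Triton X-100 (100% lysis). Triplicates. Highest concentration tested: 32 μg/mL.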

Staphylococcus aureus [4] = assay: Antibacterial activity against methicillin-resistant Staphylococcus aureus MW2 assessed as inhibition of bacterial growth incubated for 24 hrs by CLSI based method; format: functional
Method in brief: (§3)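 Broth microdilution per CLSI. Equal volume of twofold serial compound dilutions added. Incubated stationary at 37 °C for 24 h. MIC taken as lowest concentration giving complete inhibition of visible growth. Oxacillin control for Gram-positives, ceftriaxone for Gram-negatives.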

Staphylococcus aureus [5] = assay: Antibacterial activity against methicillin-resistant Staphylococcus aureus COL assessed as inhibition of bacterial growth incubated for 24 hrs by CLSI based method; format: functional; method in brief: as §3
Staphylococcus aureus [6] = assay: Antibacterial activity against methicillin-resistant Staphylococcus aureus N315 assessed as inhibition of bacterial growth incubated for 24 hrs by CLSI based method; format: functional; method in brief: as §3
Staphylococcus aureus [7] = assay: Antibacterial activity against methicillin-resistant Staphylococcus aureus NRS71 assessed as inhibition of bacterial growth incubated for 24 hrs by CLSI based method; format: functional; method in brief: as §3
[8] = system: Staphylococcus epidermidis; assay: Antibacterial activity against Staphylococcus epidermidis NIF104008 assessed as inhibition of bacterial growth incubated for 24 hrs by CLSI based method; format: functional; method in brief: as §3
[9] = system: Staphylococcus epidermidis; assay: Antibacterial activity against Staphylococcus epidermidis NIF104003 assessed as inhibition of bacterial growth incubated for 24 hrs by CLSI based method; format: functional; method in brief: as §3
Enterococcus faecalis [10] = assay: Antibacterial activity against Enterococcus faecalis ATCC700802 assessed as inhibition of bacterial growth incubated for 24 hrs by CLSI based method; format: functional; method in brief: as §3
Enterococcus faecalis [11] = assay: Antibacterial activity against Enterococcus faecalis DHMC #1 assessed as inhibition of bacterial growth incubated for 24 hrs by CLSI based method; format: functional; method in brief: as §3
Enterococcus faecium [12] = assay: Antibacterial activity against Enterococcus faecium ATCC19579 assessed as inhibition of bacterial growth incubated for 24 hrs by CLSI based method; format: functional; method in brief: as §3
Enterococcus faecium [13] = assay: Antibacterial activity against Enterococcus faecium DHMC #1 assessed as inhibition of bacterial growth incubated for 24 hrs by CLSI based method; format: functional; method in brief: as §3
Escherichia coli = assay: Antibacterial activity against Escherichia coli DHMC-1 assessed as inhibition of bacterial growth incubated for 24 hrs by CLSI based method; format: functional; method in brief: as §3
Klebsiella pneumoniae = assay: Antibacterial activity against Klebsiella pneumoniae 7117 assessed as inhibition of bacterial growth incubated for 24 hrs by CLSI based method; format: functional; method in brief: as §3
Enterobacter cloacae = assay: Antibacterial activity against Enterobacter cloacae ND-21 assessed as inhibition of bacterial growth incubated for 24 hrs by CLSI based method; format: functional; method in brief: as §3
Candida albicans = assay: Antifungal activity against Candida albicans SC5314 assessed as inhibition of bacterial growth incubated for 24 hrs by CLSI based method; format: functional
Method in brief: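 Broth microdilution per CLSI. It is mixed 1:1 with twofold serial compound dilutions and incubated stationary at 35 °C for 24 h. MIC is read as the lowest concentration with no observable growth.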

Staphylococcus aureus [14] = assay: Antibacterial activity against community-associated methicillin-resistant Staphylococcus aureus USA300 FPR3757 assessed as inhibition of bacterial growth incubated for 24 hrs by CLSI based method; format: functional; method in brief: as §1
Cell membrane [15] = assay: Induction of cell membrane damage in Staphylococcus aureus USA300 assessed as cross-wall-septum formation with reduced splitting at 1 times MIC measured after 10 mins by TEM analysis; format: subcellular
Cell membrane [16] = assay: Induction of cell membrane damage in Staphylococcus aureus USA300 assessed as mesosome-like membrane inclusions at 1 times MIC measured after 1 hrs by TEM analysis
Method in brief: (§4)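 Fixed in glutaraldehyde/paraformaldehyde in cacodylate pH 7.4, post-fixed with osmium tetroxide, stained with uranyl acetate, resin-embedded, thin-sectioned and imaged by TEM.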

Cell membrane [17] = assay: Induction of cell membrane damage in Staphylococcus aureus USA300 assessed as membrane wrinkling at 1 times MIC measured after 1 hrs by TEM analysis; method in brief: as §4
Cell membrane [18] = assay: Induction of cell membrane damage in Staphylococcus aureus USA300 assessed as bulging of the septum at 1 times MIC measured after 1 hrs by TEM analysis; method in brief: as §4
Vero [19] = assay: Cytotoxicity against African green monkey Vero cells assessed as increase in LDH release at 0.47 to 30 uM incubated for 24 hrs; format: toxicity, cell-based; settings: chlorocebus sabaeus, dose 0.47-30 µM
Method in brief: (§5)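 Confluent Vero cells (maintained in RPMI 1640 + 10% FBS, 37 °C, 5% CO2) exposed to compound at 0.47–30 μM (twofold dilutions) in serum-free medium for 24 h at 37 °C. LDH in supernatant is measured colorimetrically at 490 nm and expressed as percent of 2% detergent positive control.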

Vero [20] = assay: Cytotoxicity against African green monkey Vero cells assessed as increase in LDH release at 30 uM incubated for 24 hrs relative to control; format: toxicity, cell-based; settings: chlorocebus sabaeus; method in brief: as §5
[21] = Protein binding in human plasma at […] incubated for 4 hrs under shaking condition by LC-MS/MS based equilibrium dialysis method; format: ADME, cell-free
Method in brief: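 Rapid equilibrium dialysis (8k MWCO). Compound is spiked into human plasma at 10 μg/mL and dialysed against DPBS pH 7.4 with shaking for 4 h at 37 °C. Matrices are matched, proteins precipitated with methanol containing internal standard, and both chambers quantified by LC-MS/MS against a calibration curve. Percent free and bound are calculated from chamber concentrations.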

Staphylococcus aureus [22] = assay: Antibacterial activity against methicillin resistant Staphylococcus aureus FPR3757 assessed as inhibition of bacterial growth incubated for 24 hrs in presence of 10% FBS by CLSI based method; format: functional
Method in brief: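 CLSI broth microdilution against MRSA FPR3757 (USA300) in Mueller–Hinton broth supplemented with 10% serum (fetal bovine or mouse). Inoculum 10⁶ CFU/mL with twofold serial compound dilutions, stationary incubation at 37 °C for 24 h. MIC read as lowest concentration with complete inhibition of visible growth.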

Staphylococcus aureus [23] = assay: microbe, parasite or virus in culture; settings: USA300 FPR3757, 24 h
[24] = Kinetic aqueous solubility of the compound in DPBS at pH 7.4 at 100 ug/ml measured after 6 hrs by LC-MS/MS analysis; format: physicochemical; settings: DPBS, pH 7.4, dose 100 µg/ml, read-out: Kinetic_solubility

Question: Which MIC (Staphylococcus aureus [1]) does the source give for `O=c1cc(C(F)(F)F)[nH]c2cc(C(F)(F)F)cc(Nc3ccc(F)c(F)c3)c12` here?
Answer: The MIC was under 0.0625 µg/mL.

Question: And the Activity (Erythrocyte)?
Answer: Its Activity is “Non-Toxic”.

Question: And the CC50 [2]?
Answer: Its CC50 is over 32 µg/mL.

Question: And the selectivity ratio [3]?
Answer: The selectivity ratio was over 500.

Question: Which results are given for `O=c1cc(C(F)(F)F)[nH]c2cc(C(F)(F)F)cc(N[C@H]3CC[C@H](C(F)(F)F)CC3)c12`?
Answer: MIC (Staphylococcus aureus [1]): 0.125 µg/mL (≈ 0.28 µM); MIC (Staphylococcus aureus [4]): 0.125 µg/mL (≈ 0.28 µM); MIC (Staphylococcus aureus [5]): < 0.06 µg/mL; MIC (Staphylococcus aureus [6]): 0.125 µg/mL (≈ 0.28 µM); MIC (Staphylococcus aureus [7]): 0.0625 µg/mL (≈ 0.14 µM); MIC [8]: 0.125 µg/mL (≈ 0.28 µM); MIC [9]: 0.125 µg/mL (≈ 0.28 µM); MIC (Enterococcus faecalis [10]): 2 µg/mL (≈ 4.48 µM); MIC (Enterococcus faecalis [11]): 0.125 µg/mL (≈ 0.28 µM); MIC (Enterococcus faecium [12]): 0.25 µg/mL (≈ 0.56 µM); MIC (Enterococcus faecium [13]): 0.25 µg/mL (≈ 0.56 µM); MIC (Escherichia coli): > 128 µg/mL; MIC (Klebsiella pneumoniae): > 128 µg/mL; MIC (Enterobacter cloacae): > 128 µg/mL; MIC (Candida albicans): > 256 µg/mL; MIC (Staphylococcus aureus [14]): 0.5 µg/mL (≈ 1.12 µM); Activity (Cell membrane [15]): Active; Activity (Cell membrane [16]): Active; Activity (Cell membrane [17]): Active; Activity (Cell membrane [18]): Active; Activity (Erythrocyte): Non-Toxic; Activity (Vero [19]): Non-Toxic; Activity (Vero [20]): 20%; PPB [21]: 99.9%; MIC (Staphylococcus aureus [22]): 4 µg/mL; MBC (Staphylococcus aureus [23]): 4 µg/mL (≈ 8.96 µM)

Question: Which MIC (Staphylococcus aureus [1]) does the source give for `O=c1cc(C(F)(F)F)[nH]c2cc(C(F)(F)F)cc(Nc3ccc(F)cn3)c12` here?
Answer: Its MIC is 0.125 µg/mL (≈ 0.319 µM).

Question: And the Activity (Vero [19])?
Answer: The Activity was “Non-Toxic”.

Question: What about the Activity (Vero [20]) of the same compound?
Answer: The Activity was 20%.

Question: What about the PPB [21] of the same compound?
Answer: The PPB was 99.8%.

Question: What about the solubility kinetic at 6 h [24] of the same compound?
Answer: Its solubility kinetic at 6 h is 1 µg/mL (≈ 2.56 µM).
